IC50 and CC50 data for 13 molecules are collected here from ChEMBL document CHEMBL2010680, “Short cyclic peptides derived from the C-terminal sequence of α1-antitrypsin exhibit significant anti-HIV-1 activity” (Bioorg Med Chem Lett, 2012).

Peptide text beside a SMILES is read from it.

Data set [1] deals with Human immunodeficiency virus 1. Kind of data set: Antiviral activity against Human immunodeficiency virus 1 3B infected in human MT2 cells assessed as inhibition of viral replication after 4 days by ELISA. In kind it is functional, organism-based. The following applies: MT2, 96 h. The method, boiled down:
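Read-out is HIV-1 gag p24 antigen in culture supernatants, measured by ELISA and collected on the fourth day post-infection.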
On the technique in general: ELISA stands for enzyme-linked immunosorbent assay.

The nature of data set [2]: Inhibition of Human immunodeficiency virus 1 3B envelope glycoprotein-mediated cell-cell fusion of infected H9 cells to human MT2 cells measured 2 hrs after wash out by fluorescence analysis. The following applies: MT2, 2 h. In kind it is cell-based. The gist of the method: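 Fluorescence-labeled H9/HIV-1 IIIB cells were washed, then mixed with MT-2 cells at 1:5 for 2 h at 37 °C, without or with peptide at graded concentrations. Fused cells were counted by fluorescence microscopy, percent inhibition of fusion was calculated, and IC50 was derived from the dose-response.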

The nature of data set [3]: Cytotoxicity against human MT2 cells after 4 days by XTT assay. In kind it is cell-based. The method, boiled down: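 Peptide at graded concentrations was added to an equal volume of MT-2 cells (5 × 10^5/ml) and incubated 4 days at 37 °C. XTT (1 mg/ml) was added, and 4 h later soluble formazan was read at 450 nm with a 650 nm reference. CC50 was calculated from the dose-response.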
A general note: Tetrazolium assays rely on reduction of a dye to a coloured formazan, in cell work by metabolically active cells.

Data set [4] concerns Human immunodeficiency virus 1. Put plainly: Antiviral activity against Human immunodeficiency virus type 1 SF162 pseudovirus expressing envelope glycoprotein 160 infected in human U87 cells after 48 hrs by luminometric analysis. In kind it is functional, cell-based, U-87MG ATCC. The following applies: Human immunodeficiency virus 1, SF162 ISOLATE, U-87 MG. The method, boiled down:
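U87-CCR5 cells were seeded overnight. Pseudovirus (1 ng p24/well) was preincubated with peptide at the indicated concentration for 30 min at 37 °C, then added to the cells for 48 h. Cells were washed with PBS and lysed, and luciferase activity was measured by luminometer. Each peptide was tested in triplicate; data are mean ± SD.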

As for H-PEVFLM-OH, the IC50 (as a rule, the concentration needed to halve the response being measured) in data set [1] was over 100 µM; in data set [2], over 200 µM.
As to `CSCC[C@@H]1NC(=O)[C@H](CC(C)C)NC(=O)[C@H](Cc2ccccc2)NC(=O)[C@H](C(C)C)NC(=O)[C@H](Cc2ccccc2)NC(=O)[C@@H]2CCCN2C(=O)[C@H](CS)NC1=O` (cyclo(CPFVFLM)), the results for the IC50 in data set [1], in data set [2] and in data set [4] were 8.96 µM, 67.2 µM and 5.95 µM, respectively. Besides, the CC50 (in general, the concentration at which the toxic effect on the cells reaches its halfway point) at 96 h in data set [3] is over 200 µM.
For `CC(C)C[C@@H]1NC(=O)[C@H](Cc2ccccc2)NC(=O)[C@H](C(C)C)NC(=O)[C@H](Cc2ccccc2)NC(=O)[C@@H]2CCCN2C(=O)[C@H](CS)NC(=O)[C@H](CCCNC(=N)N)NC1=O` (cyclo(CPFVFLR)), the figures for the IC50 in data set [1] and in data set [2] were 74.1 µM and 74 µM, respectively. For the same molecule, in data set [3], the CC50 at 96 h was over 200 µM.
With H-PFVYLI-OH, the IC50 in data set [1] was over 100 µM.
With H-PFVFLE-OH, the half-maximal inhibitory concentration (IC50) in data set [1] is over 100 µM; in data set [2], over 200 µM.
For the molecule H-KPFVFLM-OH, the IC50 in data set [1] is over 100 µM.
As to `CSCC[C@@H]1NC(=O)[C@H](CC(C)C)NC(=O)[C@H](Cc2ccccc2)NC(=O)[C@H](C(C)C)NC(=O)[C@H](CCC(=O)O)NC(=O)[C@@H]2CCCN2C(=O)[C@H](CS)NC1=O` (cyclo(CPEVFLM)), the IC50 in data set [1] is over 100 µM; in data set [2] it was over 200 µM. This molecule gave a CC50 at 96 h in data set [3] of over 200 µM.
Consider H-EFVFLM-OH, for which the IC50 in data set [1] is over 100 µM.
For the molecule `CC(C)C[C@@H]1NC(=O)[C@H](Cc2ccccc2)NC(=O)[C@H](C(C)C)NC(=O)[C@H](Cc2ccccc2)NC(=O)[C@@H]2CCCN2C(=O)[C@H](CS)NC(=O)[C@H](CCC(=O)O)NC1=O` (cyclo(CPFVFLE)), the IC50 in data set [1] was 55.8 µM; in data set [2] it was 116 µM. In data set [3], this molecule showed a CC50 at 96 h of over 200 µM.
On to H-PFVFLM-OH, for which the IC50 in data set [1] was over 100 µM; in data set [2], over 200 µM.
In the case of H-PFVFLR-OH, the results for the IC50 in data set [1] and in data set [2] were over 100 µM and over 200 µM, respectively.
For H-NKPFVFLM-OH, in data set [1], the IC50 is over 100 µM.
H-FVFLM-OH: the IC50 in data set [1] was over 100 µM.
